pIC50: −log10 of the molar value.
Tests used:
[1] = system: HeLa; assay: Antiviral activities in a cell culture HIV-1 infectivity inhibition assay using HeLa cells plus 50% normal human serum; format: functional
[2] = system: HeLa; assay: Antiviral activities in a cell culture HIV-1 infectivity inhibition assay using HeLa cells; format: functional; conditions: Homo sapiens
[3] = target: C-C chemokine receptor type 5 (Homo sapiens, UniProt P51681); assay: Inhibitory concentration for displacement of [125I]-MIP-1 alpha from recombinant human CC chemokine receptor 5 (CCR5) expressed in CHO cell; format: cell-based
Method in brief: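 Competitive binding to CCR5 on CHO cell membranes, read as displacement of [125I]-labeled MIP-1α. IC50 values are means of triplicate determinations. Standard errors were normally <15% within an assay. Assay-to-assay variation was within ±2-fold, judged from a standard compound.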

C-C chemokine receptor type 5, sequence (P51681 whole entry): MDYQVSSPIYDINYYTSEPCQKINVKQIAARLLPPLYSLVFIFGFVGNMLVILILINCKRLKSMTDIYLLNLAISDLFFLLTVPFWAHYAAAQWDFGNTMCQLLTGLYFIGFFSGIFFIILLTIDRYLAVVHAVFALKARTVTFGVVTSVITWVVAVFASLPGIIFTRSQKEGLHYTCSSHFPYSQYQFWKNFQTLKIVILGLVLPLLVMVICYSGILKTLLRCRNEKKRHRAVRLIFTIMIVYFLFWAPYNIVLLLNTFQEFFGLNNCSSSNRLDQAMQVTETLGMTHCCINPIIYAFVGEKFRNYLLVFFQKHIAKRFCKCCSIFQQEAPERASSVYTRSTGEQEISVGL

Structure (SMILES) | IC90 [1] [nM] | IC90 [2] [nM] | pIC50 [3]
CC[C@H](C)[C@H](C(=O)O)N1C[C@H](CN2CCC(c3cc(Cc4cccc5ccccc45)nn3CC)CC2)[C@@H](c2cccc(F)c2)C1 | 11 | < 0.14 | 9.40
CC[C@@H](C)[C@H](C(=O)O)N1C[C@H](CN2CCC(c3cc(Cc4ccc(OC(F)F)cc4)nn3CC)CC2)[C@@H](c2cccc(F)c2)C1 | 11 | < 0.14 | 9.22
CCCCOc1ccc(Cc2cc(C3CCN(C[C@H]4CN([C@@H](C(=O)O)C(C)C)C[C@@H]4c4cccc(F)c4)CC3)n(CC)n2)cc1 | 300 | 11 | 9.30
CCn1nc(Cc2ccc(C)cc2)cc1C1CCN(C[C@H]2CN([C@@H](C(=O)O)C(C)(C)C)C[C@@H]2c2cccc(F)c2)CC1 | 33 | < 0.14 | 9.22
CCn1nc(Cc2ccc(OC3CC3)cc2)cc1C1CCN(C[C@H]2CN([C@@H](C(=O)O)C3CCCCC3)C[C@@H]2c2cccc(F)c2)CC1 | 33 | < 0.14 | 9.70
CCOc1ccc(Cc2cc(C3CCN(C[C@H]4CN([C@@H](C(=O)O)C5CCCCC5)C[C@@H]4c4cccc(F)c4)CC3)n(CC)n2)cc1 | 33 | < 0.14 | 9.00
CCn1nc(Cc2ccc(Oc3ccccc3)cc2)cc1C1CCN(C[C@H]2CN([C@@H](C(=O)O)C(C)C)C[C@@H]2c2cccc(F)c2)CC1 | > 300 | 11 | 9.22
CC[C@H](C)[C@H](C(=O)O)N1C[C@H](CN2CCC(c3cc(Cc4ccc(OC(F)F)cc4)nn3CC)CC2)[C@@H](c2cccc(F)c2)C1 | 11 | < 0.14 | 9.52
CC[C@@H](C)[C@H](C(=O)O)N1C[C@H](CN2CCC(c3cc(Cc4ccc(C(C)(C)C)cc4)nn3CC)CC2)[C@@H](c2cccc(F)c2)C1 | 300 | 1.2 | 9.10
CCn1nc(Cc2ccc(O)cc2)cc1C1CCN(C[C@H]2CN([C@@H](C(=O)O)C3CCCCC3)C[C@@H]2c2cccc(F)c2)CC1 | 33 | 11 | 9.30
CCn1nc(Cc2ccc(F)cc2F)cc1C1CCN(C[C@H]2CN([C@@H](C(=O)O)C(C)C)C[C@@H]2c2cccc(F)c2)CC1 | > 300 | 100 | 8.30
CCCOc1ccc(Cc2cc(C3CCN(C[C@H]4CN([C@@H](C(=O)O)C5CCCCC5)C[C@@H]4c4cccc(F)c4)CC3)n(CC)n2)cc1 | 100 | 1.2 | 9.15
CCn1nc(Cc2ccc(Oc3ccccc3)cc2)cc1C1CCN(C[C@H]2CN([C@@H](C(=O)O)C3CCCCC3)C[C@@H]2c2cccc(F)c2)CC1 | 100 | 1.2 | 9.30
CCn1nc(CC2CCCCC2)cc1C1CCN(C[C@H]2CN([C@@H](C(=O)O)C(C)(C)C)C[C@@H]2c2cccc(F)c2)CC1 | 300 | 3.7 | 8.96
CCn1nc(Cc2cccc3ccccc23)cc1C1CCN(C[C@H]2CN([C@@H](C(=O)O)C(C)(C)C)C[C@@H]2c2cccc(F)c2)CC1 | 11 | < 0.14 | 9.70
CC[C@@H](C)[C@H](C(=O)O)N1C[C@H](CN2CCC(c3cc(Cc4cc(C(F)(F)F)cc(C(F)(F)F)c4)nn3CC)CC2)[C@@H](c2cccc(F)c2)C1 | > 300 | 33 | 8.80
CCn1nc(Cc2ccc(OC(C)(C)C)cc2)cc1C1CCN(C[C@H]2CN([C@@H](C(=O)O)C(C)C)C[C@@H]2c2cccc(F)c2)CC1 | 100 | < 0.14 | 9.10
CC[C@H](C)[C@H](C(=O)O)N1C[C@H](CN2CCC(c3cc(Cc4ccc(C(F)(F)F)cc4)nn3CC)CC2)[C@@H](c2cccc(F)c2)C1 | 33 | < 0.14 | 9.30
CCn1nc(Cc2ccc3c(c2)OCO3)cc1C1CCN(C[C@H]2CN([C@@H](C(=O)O)C(C)(C)C)C[C@@H]2c2cccc(F)c2)CC1 | 33 | < 0.14 | 9.15
CCOc1cccc(Cc2cc(C3CCN(C[C@H]4CN([C@@H](C(=O)O)C(C)(C)C)C[C@@H]4c4cccc(F)c4)CC3)n(CC)n2)c1 | 100 | < 0.14 | 9.40
CCn1nc(Cc2cc(C(F)(F)F)cc(C(F)(F)F)c2)cc1C1CCN(C[C@H]2CN([C@@H](C(=O)O)C(C)C)C[C@@H]2c2cccc(F)c2)CC1 | > 300 | 100 | 8.49
CCCOc1ccc(Cc2cc(C3CCN(C[C@H]4CN([C@@H](C(=O)O)C(C)C)C[C@@H]4c4cccc(F)c4)CC3)n(CC)n2)cc1 | > 300 | 3.7 | 9.10
CCn1nc(Cc2cc(C(F)(F)F)cc(C(F)(F)F)c2)cc1C1CCN(C[C@H]2CN([C@@H](C(=O)O)C(C)(C)C)C[C@@H]2c2cccc(F)c2)CC1 | > 300 | 11 | 8.64
CC[C@@H](C)[C@H](C(=O)O)N1C[C@H](CN2CCC(c3cc(Cc4ccc(S(=O)(=O)c5ccccc5)cc4)nn3CC)CC2)[C@@H](c2cccc(F)c2)C1 | 33 | 0.4 | 8.96

Structure (SMILES) | IC90 [1] [nM] | IC90 [2] [nM] | pIC50 [3]
CCn1nc(Cc2ccc(C#N)cc2)cc1C1CCN(C[C@H]2CN([C@@H](C(=O)O)C3CCCCC3)C[C@@H]2c2cccc(F)c2)CC1 | 11 | 0.4 | 8.77
CCn1nc(Cc2ccc(OC3CC3)cc2)cc1C1CCN(C[C@H]2CN([C@@H](C(=O)O)C(C)(C)C)C[C@@H]2c2cccc(F)c2)CC1 | 33 | < 0.14 | 9.40
CC[C@@H](C)[C@H](C(=O)O)N1C[C@H](CN2CCC(c3cc(Cc4ccc(O)cc4)nn3CC)CC2)[C@@H](c2cccc(F)c2)C1 | 11 | < 0.14 | 9.22
CC[C@H](C)[C@H](C(=O)O)N1C[C@H](CN2CCC(c3cc(Cc4ccc(OCC(F)(F)F)cc4)nn3CC)CC2)[C@@H](c2cccc(F)c2)C1 | 33 | 0.4 | 9.22
CCCOc1ccc(Cc2cc(C3CCN(C[C@H]4CN([C@@H](C(=O)O)[C@@H](C)CC)C[C@@H]4c4cccc(F)c4)CC3)n(CC)n2)cc1 | 100 | < 0.14 | 8.96
CCn1nc(Cc2cccc(C#N)c2)cc1C1CCN(C[C@H]2CN([C@@H](C(=O)O)C(C)(C)C)C[C@@H]2c2cccc(F)c2)CC1 | 11 | < 0.14 | 9.00
CCOc1ccc(Cc2cc(C3CCN(C[C@H]4CN([C@@H](C(=O)O)[C@@H](C)CC)C[C@@H]4c4cccc(F)c4)CC3)n(CC)n2)cc1F | 11 | < 0.14 | 9.15
CC[C@H](C)[C@H](C(=O)O)N1C[C@H](CN2CCC(c3cc(Cc4cc(C(F)(F)F)cc(C(F)(F)F)c4)nn3CC)CC2)[C@@H](c2cccc(F)c2)C1 | > 300 | 11 | 8.68
CC[C@@H](C)[C@H](C(=O)O)N1C[C@H](CN2CCC(c3cc(Cc4ccc(OCc5ccccc5)cc4)nn3CC)CC2)[C@@H](c2cccc(F)c2)C1 | 100 | 3.7 | 9.30
CC[C@@H](C)[C@H](C(=O)O)N1C[C@H](CN2CCC(c3cc(Cc4ccc(Oc5ccccc5)cc4)nn3CC)CC2)[C@@H](c2cccc(F)c2)C1 | 300 | 3.7 | 9.30
CCn1nc(Cc2ccc(OCc3ccccc3)cc2)cc1C1CCN(C[C@H]2CN([C@@H](C(=O)O)C(C)(C)C)C[C@@H]2c2cccc(F)c2)CC1 | 300 | 3.7 | 8.96
CCn1nc(Cc2ccc(F)cc2F)cc1C1CCN(C[C@H]2CN([C@@H](C(=O)O)C3CCCCC3)C[C@@H]2c2cccc(F)c2)CC1 | 33 | 0.4 | 8.82
CCn1nc(Cc2ccc(OC)cc2)cc1C1CCN(C[C@H]2CN([C@@H](C(=O)O)C(C)(C)C)C[C@@H]2c2cccc(F)c2)CC1 | 33 | < 0.14 | 8.82
CC[C@@H](C)[C@H](C(=O)O)N1C[C@H](CN2CCC(c3cc(Cc4ccc(-c5ccccc5)cc4)nn3CC)CC2)[C@@H](c2cccc(F)c2)C1 | 300 | 1.2 | 9.30
CCn1nc(Cc2cccc(OC)c2)cc1C1CCN(C[C@H]2CN([C@@H](C(=O)O)C(C)(C)C)C[C@@H]2c2cccc(F)c2)CC1 | 33 | < 0.14 | 9.15
CCn1nc(Cc2ccc(O)cc2)cc1C1CCN(C[C@H]2CN([C@@H](C(=O)O)C(C)(C)C)C[C@@H]2c2cccc(F)c2)CC1 | 11 | 0.4 | 8.96
CCn1nc(Cc2ccc(C#N)cc2)cc1C1CCN(C[C@H]2CN([C@@H](C(=O)O)C(C)C)C[C@@H]2c2cccc(F)c2)CC1 | 100 | 1.2 | 8.51
CC[C@H](C)[C@H](C(=O)O)N1C[C@H](CN2CCC(c3cc(Cc4ccc(OC)c(C#N)c4)nn3CC)CC2)[C@@H](c2cccc(F)c2)C1 | 33 | < 0.14 | 9.30
CCn1nc(Cc2ccccc2F)cc1C1CCN(C[C@H]2CN([C@@H](C(=O)O)C3CCCCC3)C[C@@H]2c2cccc(F)c2)CC1 | 33 | < 0.14 | 9.30
CC[C@H](C)[C@H](C(=O)O)N1C[C@H](CN2CCC(c3cc(Cc4ccc(-c5ccccc5)cc4)nn3CC)CC2)[C@@H](c2cccc(F)c2)C1 | 33 | 0.4 | 9.52
CC[C@H](C)[C@H](C(=O)O)N1C[C@H](CN2CCC(c3cc(Cc4ccc(S(=O)(=O)c5ccccc5)cc4)nn3CC)CC2)[C@@H](c2cccc(F)c2)C1 | 11 | < 0.14 | 9.22
CCn1nc(Cc2ccc(OC3CC3)cc2)cc1C1CCN(C[C@H]2CN([C@@H](C(=O)O)C(C)C)C[C@@H]2c2cccc(F)c2)CC1 | 300 | 1.2 | 9.00
CCn1nc(Cc2cccnc2)cc1C1CCN(C[C@H]2CN([C@@H](C(=O)O)C3CCCCC3)C[C@@H]2c2cccc(F)c2)CC1 | 33 | 0.4 | 8.41

Reference: ChEMBL document CHEMBL1147446, “Antagonists of human CCR5 receptor containing 4-(pyrazolyl)piperidine side chains. Part 3: SAR studies on the benzylpyrazole segment” (Bioorg Med Chem Lett, 2004)
